According to ChEMBL document CHEMBL6071141, “In vitro and in vivo evaluation of Bombesin-MMAE conjugates for targeted tumour therapy” (Eur J Med Chem, 2024):
Calls of active or inactive are those of the source. The calls are words filed in the database; no cut-off is given here. Numbered stars: 1 amine (or outer) side, 2 acyl side, 3 side chain; on linkers, the order of the positions; unused ones are H or OH. Bridge positions count the residues as written; N and C are the ends. Square brackets hold non-standard residues; d marks the D form. Peptide text beside a SMILES is read from it. I, II: the chains in the order shown. * marks the point of attachment. Hexanoyl(6-succinimido-3yl) = O=C1CC([*:1])C(=O)N1CCCCCC(=O)[*:2]; Dolaproine = CO[C@@H]([C@@H]1CCCN1)[C@@H](C)C(=O)O; X2 = O=C([C@H](CC1=CSC2C=CC=CC12)N[*:1])[*:2]; Dil = CC[C@H](C)[C@H](NC)[C@@H](CC(=O)O)OC; PABC = O=C(OCc1ccc(N[*:1])cc1)[*:2]; X3 = C[C@@H](N*)[C@@H](O)c1ccccc1; Cit = NC(=O)NCCC[C@H](N)C(=O)O; PEG4 = NCCOCCOCCOCCOCCC(=O)O; NMeV = CN[C@H](C(=O)O)C(C)C; Nle = CCCC[C@H](N)C(=O)O

How the values were obtained:
PC-3 [1] = test: Antitumor activity against human PC-3 cells xenografted with mouse assessed as median survival days at 2 mg/kg, ip (reference value: 33 days)
[2] = target: T1, Gastrin-releasing peptide receptor (Homo sapiens, UniProt P30550); test: Displacement of 125 I- [Tyr4] from bombesin receptor 2 in human MDA-MB-231 cells assessed as inhibition by radioligand displacement assay; assay type: cell-based
In short: (§1)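 Competition binding on membrane preparations from PC-3 or MDA-MB-231 cells against ¹²⁵I-[Tyr⁴]-bombesin, with conjugates at 10 μM–10 pM. IC50 was taken as the concentration giving 50 % inhibition of tracer binding.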

[3] = Cytotoxicity against human cells MDA-MB-231 assessed as inhibition of cell growth incubated for 72 hrs by CellTiter 96 aqueous assay; assay type: toxicity, cell-based; details: MDA-MB-231 cells
In short: (§2)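 PC-3 or MDA-MB-231 cells were treated the day after seeding with serial dilutions, from 2000 nM for conjugates and 100 nM for MMAE, for 72 h. Then the assay was stopped, or run 72 h more after a medium change (single) or re-treatment (double). Controls got 0.05 % DMSO. Read-out was MTS absorbance at 490 nm after 90 min. IC50 by non-linear regression; ≥2 experiments, triplicates.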

[4] = Cytotoxicity against human MDA-MB-231 cells assessed as inhibition of cell growth incubated with compound for 72 hrs followed by further incubated for 72 hrs (single treatment) by CellTiter 96 aqueous assay; assay type: toxicity, cell-based
In short: as §2

[5] = Cytotoxicity against human PC-3 cells assessed as inhibition of cell growth incubated for 72 hrs by CellTiter 96 aqueous assay; assay type: toxicity, cell-based
In short: as §2

[6] = Cytotoxicity against human PC-3 cells assessed as inhibition of cell growth incubated with compound for 72 hrs followed by further incubated for 72 hrs (single treatment) by CellTiter 96 aqueous assay; assay type: toxicity, cell-based
In short: as §2

[7] = Toxicity in mouse xenografted with human PC-3 cells assessed as skin rash at 0.5 mg/kg, ip administered upto 23 days; details: in vivo, 552 h
[8] = Toxicity in mouse xenografted with human PC-3 cells assessed as body weight loss at 1 mg/kg, ip administered relative to control; assay type: organism-based; details: in vivo, 2 mg/kg, in the assay text read “2 mg/kg” for “1 mg/kg”
In short: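 Toxicity in mice bearing subcutaneous PC-3 tumours after a single i.p. dose 9 days post-inoculation. Free drug at 1 mg/kg, conjugates at 2 mg/kg MMAE-content, in 5 % DMSO in water; solvent controls; eight per group. Body weight followed periodically. Endpoint at 20 % weight loss; behaviour (activity, coat, stool, paleness) also scored.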

[9] = target: T1, Gastrin-releasing peptide receptor; test: Displacement of 125 I- [Tyr4] from bombesin receptor 2 in human PC-3 cells assessed as inhibition by radioligand displacement assay; assay type: cell-based
In short: as §1

[10] = Cytotoxicity against human PC-3 cells assessed as inhibition of cell growth incubated for 72 hrs and followed by treated with compound continued incubation for further 72 hrs (double treatment) after retreatment of compound by CellTiter 96 aqueous assay; assay type: toxicity, cell-based
In short: as §2

[11] = Biodistribution in mouse xenografted with human PC-3 cells assessed as tumour environment incubated for 24 hrs by LC-HRMS; assay type: ADME, organism-based, Neoplasm; details: in vivo
In short: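 Mice bearing PC-3 xenografts received a single 2 mg/kg i.p. dose. Blood, tumour, liver, kidneys, heart, lungs and pancreas were collected at 1, 6 and 24 h and pooled per group. Tissues were homogenised in water (1:2 w/v) and centrifuged. Released MMAE was measured by LC-HRMS and expressed as %ID/g (n = 3).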

PC-3 [12] = test: Antitumor activity against human PC-3 cells xenografted in mouse assessed as reduction in tumour volume relative to control; assay type: functional; design: scale not given: the % may be the effect or the level left
In short: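 Acute study in mice bearing subcutaneous PC-3 tumours. Single i.p. dose (0.1 mL) 9 days after inoculation, at a mean tumour volume of 62 mm³. Eight per group, randomized. Conjugates at 2 mg/kg MMAE-content, free MMAE at 1 mg/kg, in 5 % DMSO in water; solvent controls. Calliper volume V = ab²×π/6. Sacrifice at 20 % weight loss or 2000 mm³.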

[13] = Cytotoxicity against human MDA-MB-231 cells assessed as inhibition of cell growth incubated for 72 hrs and followed by treated with compound continued incubation for further 72 hrs (double treatment) after retreatment of compound by CellTiter 96 aqueous assay; assay type: toxicity, cell-based
In short: as §2

[14] = Metabolic stability in mouse plasma assessed as half life at 5 uM measured upto 24 hrs by LC-HRMS analysis; assay type: ADME, cell-free
In short: (§3)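 Conjugates at 5 μM were incubated in human or mouse plasma at 37 °C, in duplicate. Samples were taken at t0, 0.25, 0.5, 1, 2, 4 and 24 h and quenched with 1 % formic acid in MeCN (2× volume). After centrifugation (14000 rpm, 4 °C), supernatants were diluted 1:1 with water and analysed by LC-HRMS.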

[15] = Metabolic stability in human plasma assessed as half life at 5 uM measured upto 24 hrs by LC-HRMS analysis; assay type: ADME, cell-free
In short: as §3

PC-3 [16] = test: Antitumor activity against human PC-3 cells xenografted in mouse assessed as reduction in tumour weight at 0.5 mg/kg, ip administered upto 23 days relative to control; assay type: functional; design: scale not given: the % may be the effect or the level left; details: time <= 23 day
PC-3 [17] = test: Antitumor activity against human PC-3 cells xenografted in mouse assessed as inhibition in tumour growth at 0.5 mg/kg, ip administered upto 23 days; assay type: functional, organism-based; details: time <= 23.0 day
In short: (§4)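 Chronic study in mice bearing subcutaneous PC-3 tumours. Dosing began 8 days after cell inoculation, at a mean tumour volume of 93 mm³. Seven per group, randomized. Four i.p. doses (0.1 mL) on days 8, 11, 16 and 23 of 0.5 mg/kg MMAE-content, in 5 % DMSO in water for injection; controls got solvent. Tumour volume by calliper, V = ab²×π/6.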

PC-3 [18] = test: Antitumor activity against human PC-3 cells xenografted in mouse assessed as reduction in tumour size at 0.5 mg/kg, ip administered upto 23 days relative to control; assay type: functional; design: scale not given: the % may be the effect or the level left; details: time <= 23 day
In short: as §4

[19] = target: T1, Gastrin-releasing peptide receptor; test: Displacement of 125 I- [Tyr4] from bombesin receptor 2 (unknown origin) assessed as inhibition by radioligand competitive binding assay
[20] = Displacement of 125 I- [Tyr4] from bombesin receptor 1 (unknown origin) assessed as inhibition by radioligand competitive binding assay; design: species or system Homo sapiens
[21] = target: T2, Bombesin receptor subtype-3 (Homo sapiens, UniProt P32247); test: Displacement of 125 I- [Tyr4] from bombesin receptor 3 (unknown origin) assessed as inhibition by radioligand competitive binding assay
T2 sequence (P32247 whole entry): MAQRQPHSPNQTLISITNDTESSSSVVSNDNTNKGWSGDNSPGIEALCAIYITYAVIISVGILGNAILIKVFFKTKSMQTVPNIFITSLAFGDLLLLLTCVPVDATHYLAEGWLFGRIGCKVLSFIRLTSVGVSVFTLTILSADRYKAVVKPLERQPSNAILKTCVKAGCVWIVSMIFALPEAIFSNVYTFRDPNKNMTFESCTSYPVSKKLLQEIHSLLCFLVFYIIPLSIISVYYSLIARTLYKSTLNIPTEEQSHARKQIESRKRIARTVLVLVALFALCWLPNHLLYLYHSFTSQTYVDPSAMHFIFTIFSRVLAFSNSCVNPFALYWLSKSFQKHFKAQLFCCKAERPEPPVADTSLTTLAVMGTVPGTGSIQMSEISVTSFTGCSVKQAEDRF

T1 sequence (P30550 whole entry): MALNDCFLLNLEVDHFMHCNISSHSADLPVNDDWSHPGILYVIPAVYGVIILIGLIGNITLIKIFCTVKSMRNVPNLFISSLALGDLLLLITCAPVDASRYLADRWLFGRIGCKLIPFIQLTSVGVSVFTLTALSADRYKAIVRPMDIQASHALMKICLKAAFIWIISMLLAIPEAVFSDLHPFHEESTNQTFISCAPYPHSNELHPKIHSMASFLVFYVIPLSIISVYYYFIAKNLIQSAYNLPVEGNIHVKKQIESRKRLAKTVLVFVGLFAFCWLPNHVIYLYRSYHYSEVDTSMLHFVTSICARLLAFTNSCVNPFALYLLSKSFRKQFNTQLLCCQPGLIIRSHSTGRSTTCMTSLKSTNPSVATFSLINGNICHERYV

SMILES | Survival (PC-3 [1]) [days] | IC50 [2] [nM] | IC50 at 72 h [3] [nM] | IC50 at 144 h [4] [nM] | IC50 at 72 h [5] [nM] | IC50 at 144 h [6] [nM] | Activity [8] [%] | IC50 [9] [nM] | IC50 at 144 h [10] [nM] | Drug uptake [11] | Activity (PC-3 [12]) [%] | IC50 at 144 h [13] [nM] | half-life at 5 µM [14] [h] | half-life at 5 µM [15] [h] | other results
CC[C@H](C)[C@@H]([C@@H](CC(=O)N1CCC[C@H]1[C@H](OC)[C@@H](C)C(=O)N[C@H](C)[C@@H](O)c1ccccc1)OC)N(C)C(=O)[C@@H](NC(=O)[C@H](C(C)C)N(C)C(=O)OCc1ccc(NC(=O)[C@H](CCCNC(N)=O)NC(=O)CNC(=O)[C@@H](CCC(=O)O)NC(=O)CCCCCN2C(=O)CC(SC[C@H](NC(C)=O)C(=O)NCCOCCOCCOCCOCCC(=O)N[C@H](Cc3ccccc3)C(=O)N[C@@H](CCC(N)=O)C(=O)N[C@@H](CC3=CNC4C=CC=CC34)C(=O)N[C@@H](C)C(=O)N[C@H](C(=O)NCC(=O)N[C@@H](Cc3c[nH]cn3)C(=O)N[C@@H](CC(C)C)[C@@H](O)CC(=O)N[C@@H](CC(C)C)C(N)=O)C(C)C)C2=O)cc1)C(C)C (stereo partly specified) | 42 | 72.9 | 885 | 164 | 428 | 110 | < 20 | 68.3 | 83.5 | Active | 26.3 | 131 | 7.2 | – | Activity [7]: Toxic
CC[C@H](C)[C@@H]([C@@H](CC(=O)N1CCC[C@H]1[C@H](OC)[C@@H](C)C(=O)N[C@H](C)[C@@H](O)c1ccccc1)OC)N(C)C(=O)[C@@H](NC(=O)[C@H](C(C)C)N(C)C(=O)OCc1ccc(NC(=O)[C@H](CCCNC(N)=O)NC(=O)[C@@H](NC(=O)[C@H](CCC(=O)O)NC(=O)CCCCCN2C(=O)CC(SC[C@H](NC(C)=O)C(=O)NCCOCCOCCOCCOCCC(=O)N[C@H](Cc3ccccc3)C(=O)N[C@@H](CCC(N)=O)C(=O)N[C@@H](CC3=CNC4C=CC=CC34)C(=O)N[C@@H](C)C(=O)N[C@H](C(=O)NCC(=O)N[C@@H](Cc3c[nH]cn3)C(=O)N[C@@H](CC(C)C)[C@@H](O)CC(=O)N[C@@H](CC(C)C)C(N)=O)C(C)C)C2=O)C(C)C)cc1)C(C)C (stereo partly specified) | 49 | 69.5 | 526 | 42.3 | 29.6 | 4.8 | < 20 | 59.4 | 3.5 | Active | 65.2 | 43.3 | – | 4.6 | Activity (PC-3 [16]): 41.6%; Activity (PC-3 [17]): Active; Activity (PC-3 [18]): 59.8%
CC(=O)N[C@@H](CS)C(=O)N[C@H](Cc1ccccc1)C(=O)N[C@@H](CCC(N)=O)C(=O)N[C@@H](Cc1c[nH]c2ccccc12)C(=O)N[C@@H](C)C(=O)N[C@H](C(=O)NCC(=O)N[C@@H](Cc1c[nH]cn1)C(=O)N[C@@H](CC(C)C)[C@@H](O)CC(=O)N[C@@H](CC(C)C)C(N)=O)C(C)C | – | – | – | – | – | – | – | – | – | – | – | – | ≥ 5 | ≥ 5 | IC50 [19]: 20.5 nM; IC50 [20]: > 10000 nM; IC50 [21]: > 1000 nM
CCCC[C@H](NC(=O)[C@H](CC(C)C)NC(=O)[C@H](Cc1c[nH]cn1)NC(=O)CNC(=O)[C@@H](NC(=O)[C@H](C)NC(=O)[C@H](CC1=CSC2C=CC=CC12)NC(=O)[C@H](CCC(N)=O)NC(=O)[C@H](CC(N)=O)NC(=O)CCOCCOCCOCCOCCNC(=O)[C@H](CSC1CC(=O)N(CCCCCC(=O)N[C@@H](CCC(=O)O)C(=O)NCC(=O)N[C@@H](CCCNC(N)=O)C(=O)Nc2ccc(COC(=O)N(C)[C@H](C(=O)N[C@H](C(=O)N(C)[C@@H]([C@@H](C)CC)[C@@H](CC(=O)N3CCC[C@H]3[C@H](OC)[C@@H](C)C(=O)N[C@H](C)[C@@H](O)c3ccccc3)OC)C(C)C)C(C)C)cc2)C1=O)NC(C)=O)C(C)C)C(N)=O (stereo partly specified) (I: Ac-C[PEG4]NQ[X2]AVGHL[Nle]-NH2 / II: EG[Cit][PABC][NMeV]V[Dil][Dolaproine]-X3; linker I:1-II:N via Hexanoyl(6-succinimido-3yl)) | – | 82.4 | 1260 | 268 | 782 | 216 | – | 80.7 | 165 | – | – | 217 | – | – | –
CC[C@H](C)[C@@H]([C@@H](CC(=O)N1CCC[C@H]1[C@H](OC)[C@@H](C)C(=O)N[C@H](C)[C@@H](O)c1ccccc1)OC)N(C)C(=O)[C@@H](NC(=O)[C@H](C(C)C)N(C)C(=O)OCc1ccc(NC(=O)[C@H](CCCNC(N)=O)NC(=O)[C@@H](NC(=O)CCCCCN2C(=O)CC(SC[C@H](NC(C)=O)C(=O)N[C@H](Cc3ccccc3)C(=O)N[C@@H](CCC(N)=O)C(=O)N[C@@H](Cc3c[nH]c4ccccc34)C(=O)N[C@@H](C)C(=O)N[C@H](C(=O)NCC(=O)N[C@@H](Cc3c[nH]cn3)C(=O)N[C@@H](CC(C)C)[C@@H](O)CC(=O)N[C@@H](CC(C)C)C(N)=O)C(C)C)C2=O)C(C)C)cc1)C(C)C (stereo partly specified) | – | – | 888 | 202 | 718 | 101 | – | – | 92.1 | – | – | 155 | 0.12 | 8.2 | –
